Measurements: PMC7161550 (British Journal of Pharmacology, 2020)
“And” between values parts separate entries of the source, which are not always exact repeats. Identical values can stand only once. “Also recorded” adds a separate entry of the source. Like-named read-outs stand apart in the source and are kept apart here.

Legend:
[1] = molecular target: T1, human recombinant fatty acid amide hydrolase (FAAH) (Homo sapiens, UniProt O00519); test: FAAH activity in intact COS‐hFAAH cells; format: cell-based
T1 sequence (O00519 1-579): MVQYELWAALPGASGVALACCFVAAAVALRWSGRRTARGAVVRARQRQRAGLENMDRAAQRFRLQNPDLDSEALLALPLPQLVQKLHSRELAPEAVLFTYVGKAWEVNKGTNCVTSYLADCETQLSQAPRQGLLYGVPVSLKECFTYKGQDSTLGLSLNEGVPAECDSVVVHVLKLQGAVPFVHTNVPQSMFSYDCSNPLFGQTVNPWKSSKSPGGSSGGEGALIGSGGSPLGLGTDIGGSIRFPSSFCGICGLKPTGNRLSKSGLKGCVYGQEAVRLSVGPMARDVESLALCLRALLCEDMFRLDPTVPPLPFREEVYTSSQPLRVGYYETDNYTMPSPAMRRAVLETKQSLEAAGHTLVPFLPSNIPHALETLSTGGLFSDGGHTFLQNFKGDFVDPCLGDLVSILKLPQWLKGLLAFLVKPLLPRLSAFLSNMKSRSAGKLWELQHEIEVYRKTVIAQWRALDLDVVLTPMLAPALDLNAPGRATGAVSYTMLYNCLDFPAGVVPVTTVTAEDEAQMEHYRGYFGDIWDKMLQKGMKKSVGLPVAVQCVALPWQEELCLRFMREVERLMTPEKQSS

[2] = Plasma and brain levels of BIA 10‐2474 and PF‐04457845 in mice; format: in vivo; conditions: mouse; for Tmax / half-life / AUC(0-t) / Cmax: po
[3] = molecular target: T2, fatty acid amide hydrolase (Rattus norvegicus, UniProt P97612); test: Gel‐based competitive ABPP in vitro, TAMRA‐FP probe, rat brain fractions; format: biochemical; conditions: 1 hr
T2 sequence (P97612 1-579): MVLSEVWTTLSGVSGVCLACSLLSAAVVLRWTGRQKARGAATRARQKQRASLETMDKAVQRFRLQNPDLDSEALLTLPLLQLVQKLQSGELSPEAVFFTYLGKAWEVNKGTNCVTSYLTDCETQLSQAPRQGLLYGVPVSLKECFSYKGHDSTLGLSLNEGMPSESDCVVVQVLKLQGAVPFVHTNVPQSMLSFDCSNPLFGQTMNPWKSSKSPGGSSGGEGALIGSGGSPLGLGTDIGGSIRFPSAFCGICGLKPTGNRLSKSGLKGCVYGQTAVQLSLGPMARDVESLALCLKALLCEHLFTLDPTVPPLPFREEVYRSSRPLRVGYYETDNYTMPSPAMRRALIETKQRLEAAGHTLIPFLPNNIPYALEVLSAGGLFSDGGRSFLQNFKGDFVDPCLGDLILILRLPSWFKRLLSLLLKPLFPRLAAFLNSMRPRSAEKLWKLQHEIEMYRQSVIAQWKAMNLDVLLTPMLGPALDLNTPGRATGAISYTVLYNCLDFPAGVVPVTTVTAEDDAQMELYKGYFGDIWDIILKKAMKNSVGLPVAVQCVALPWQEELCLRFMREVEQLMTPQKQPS
Outline: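 Rat brain membrane and soluble protein extracts (200 μg) were incubated 1 hr at room temperature with test compound at 1 nM–100 μM, DMSO vehicle or PMSF 3 mM. Active serine hydrolases were then labelled with TAMRA‑FP probe (2 μM final) for 1 hr at room temperature. Bands were visualized by in-gel fluorescence.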

[4] = molecular target: T3, mouse liver fatty acid amide hydrolase (FAAH) (Mus musculus, UniProt O08914); test: Ex vivo FAAH activity in mouse liver after oral administration; conditions: for ED50 [95% CI] Liver: 8 hr after oral administration
T3 sequence (O08914 1-579): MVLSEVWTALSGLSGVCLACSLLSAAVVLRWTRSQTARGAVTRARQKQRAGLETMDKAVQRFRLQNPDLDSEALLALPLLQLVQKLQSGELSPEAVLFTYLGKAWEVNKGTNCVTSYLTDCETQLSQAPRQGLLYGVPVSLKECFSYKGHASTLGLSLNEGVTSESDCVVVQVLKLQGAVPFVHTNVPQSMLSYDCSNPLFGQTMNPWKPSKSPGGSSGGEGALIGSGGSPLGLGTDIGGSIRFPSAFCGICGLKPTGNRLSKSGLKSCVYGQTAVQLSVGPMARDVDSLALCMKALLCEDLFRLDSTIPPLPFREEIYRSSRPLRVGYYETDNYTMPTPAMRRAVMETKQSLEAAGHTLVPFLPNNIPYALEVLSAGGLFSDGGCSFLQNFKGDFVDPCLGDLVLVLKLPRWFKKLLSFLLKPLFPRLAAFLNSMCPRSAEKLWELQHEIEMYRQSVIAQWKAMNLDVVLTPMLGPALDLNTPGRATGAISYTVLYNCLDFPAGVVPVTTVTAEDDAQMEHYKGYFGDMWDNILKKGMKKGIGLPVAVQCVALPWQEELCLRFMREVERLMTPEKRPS
Outline: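 Liver and half-brain were collected into FAAH membrane buffer (3 mM MgCl2, 1 mM EDTA, 50 mM Tris HCl, pH 7.4) and stored at −20°C. Homogenates (15 μg protein brain, 5 μg liver) were pre-incubated 15 min at 37°C. AEA + 3H‑AEA + BSA was added for 10 min (brain) or 7 min (liver), then charcoal. Scintillation counting gave % remaining activity versus controls after blank subtraction.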

COS‐hFAAH cells = test: Quantification of compounds in COS‐hFAAH supernatant, cell lysates and medium; format: in vitro ADME; conditions: 1, 3 and 24 hr
[5] = test system: brain fatty acid amides (AEA, PEA, OEA); test: Fatty acid amides; format: in vivo; conditions: mouse brain, 8 hr
Outline: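 Frozen brains were thawed at 4°C and weighed. Each sample was extracted with chloroform:MeOH (2:1) plus 0.1 M phosphate buffer, pH 5.6. Deuterated internal standards were spiked in: AEA‑d8, PEA‑d4 and OEA‑d2 for the fatty acid amides, and 2‑AG‑d8 for 2‑AG.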

[6] = test system: 229 assays for receptors, enzymes, transporters, ion channels, hormones, growth factors and inflammatory mediators; format: binding; conditions: 10 and 50 μM
[7] = brain (without cerebellum), 0.3 mg/kg

CN(C(=O)n1cnc(-c2ccc[n+]([O-])c2)c1)C1CCCCC1 [BIA 10‐2474, 3‐(1‐(cyclohexyl (methyl)carbamoyl)‐1H‐imidazol‐4‐yl)pyridine 1‐oxide]
fold less potent than PF‐04457845 in inhibiting human FAAH in situ [1]: 10 fold | IC50 ([1]; IC50 [95% CI], incubation 1 hr): 74.4 nM | IC50 ([1]; IC50 [95% CI], incubation 3 hr): 42.5 nM | IC50 ([1]; IC50 [95% CI], incubation 24 hr): 18 nM | IC50 ([1]; IC50 values over all incubation times, intact cells expressing human FAAH): 18 to 74 nM | Brain AUClast ([2]; 0.1 mg·kg^−1 p.o.): 11.3 ng·h/g | Brain C max ([2]; 0.1 mg·kg^−1 p.o.): 5.3 ng/g | maximum level in brain ([2]; 0.1 mg·kg^−1 p.o., equivalent of 5.3 ng·g^−1): 18 nM | maximum level in plasma ([2]; 0.1 mg·kg^−1 p.o., equivalent of 33.0 ng·ml^−1): 109 nM | Brain AUClast ([2]; 0.3 mg·kg^−1 p.o.): 60.8 ng·h/g | Brain C max ([2]; 0.3 mg·kg^−1 p.o.): 21.6 ng/g | Tmax ([2]; brain (without cerebellum), 0.1 mg/kg): 1 h | Tmax [2, 7]: 1 h | half-life [2, 7]: 1.75 h | AUC(0-t) ([2]; plasma, 0.1 mg/kg): 110 ng·h/mL | Cmax ([2]; plasma, 0.1 mg/kg): 33 ng/mL | Tmax ([2]; plasma, 0.1 mg/kg): 1 h | half-life ([2]; plasma, 0.1 mg/kg): 2.2 h | AUC(0-t) ([2]; plasma, 0.3 mg/kg): 338 ng·h/mL | Cmax ([2]; plasma, 0.3 mg/kg): 104 ng/mL | Tmax ([2]; plasma, 0.3 mg/kg): 1 h | half-life ([2]; plasma, 0.3 mg/kg): 1.9 h | concentration that completely inhibited the band corresponding to the MW of FAAH [3]: 100 µM | ED50 [95% CI] Liver ([4]; 480 min): 6.2 μg·kg^−1 and 6.2 [4.8, 7.9] μg·kg^−1 | inhibition at 0.1 mg/kg ([4]; po, read-out: inhibition of liver FAAH): > 96.5% | detection in cell lysates (COS‐hFAAH cells): undetectable | stability in cellular media over time (COS‐hFAAH cells): stable | AEA ([5]; 0.01 mg·kg^−1 p.o.): 89.5 ± 9.3 % of control | OEA ([5]; 0.01 mg·kg^−1 p.o.): 109.1 ± 8.6 % of control | PEA ([5]; 0.01 mg·kg^−1 p.o.): 107.2 ± 8.8 % of control | AEA ([5]; 0.03 mg·kg^−1 p.o.): 87.0 ± 10.3 % of control | OEA ([5]; 0.03 mg·kg^−1 p.o.): 143.1 ± 30.6 % of control | PEA ([5]; 0.03 mg·kg^−1 p.o.): 178.6 ± 62.7 % of control | AEA ([5]; 0.1 mg·kg^−1 p.o.): 136.8 ± 16.4 % of control | OEA ([5]; 0.1 mg·kg^−1 p.o.): 676.5 ± 89.8 % of control | PEA ([5]; 0.1 mg·kg^−1 p.o.): 1027.6 ± 148.0 % of control | AEA ([5]; 0.3 mg·kg^−1 p.o.): 172.1 ± 29.5 % of control | OEA ([5]; 0.3 mg·kg^−1 p.o.): 804.0 ± 107.6 % of control | PEA ([5]; 0.3 mg·kg^−1 p.o.): 1,223.3 ± 159.6 % of control | off‐target activity at the sites studied [6]: no significant activity

O=C(Nc1cccnn1)N1CCC(=Cc2cccc(Oc3ccc(C(F)(F)F)cn3)c2)CC1 [PF‐04457845]
IC50 ([1]; read-out: IC50 [95% CI], incubation 1 hr): 4.3 nM | IC50 ([1]; read-out: IC50 [95% CI], incubation 3 hr): 3.4 nM | Plasma AUClast ([2]; 0.03 mg·kg^−1 p.o.): 4.3 ng·h/mL | Plasma C max ([2]; 0.03 mg·kg^−1 p.o.): 1.3 ng/mL | Plasma t max ([2]; 0.03 mg·kg^−1 p.o.): 2 h | detection in the brain ([2]; 0.03 mg·kg^−1 p.o.): not detectable | Brain AUClast ([2]; 0.1 mg·kg^−1 p.o.): 22.9 ng·h/g | Brain C max ([2]; 0.1 mg·kg^−1 p.o.): 3.7 ng/g | Brain t max ([2]; 0.1 mg·kg^−1 p.o.): 2 h | Plasma AUClast ([2]; 0.1 mg·kg^−1 p.o.): 238.3 ng·h/mL | Plasma C max ([2]; 0.1 mg·kg^−1 p.o.): 38.3 ng/mL | Plasma t max ([2]; 0.1 mg·kg^−1 p.o.): 2 h | brain levels, fold lower than in plasma ([2]; 0.1 mg·kg^−1 p.o.): approximately 10 fold | concentration that completely inhibited the band corresponding to the MW of FAAH [3]: 0.1 µM | liver FAAH activity, % of control levels ([4]; 0.1 mg·kg^−1 p.o., 48 hr): 72.3% | inhibition of hepatic FAAH, mean values ([4]; 0.1 mg·kg^−1 p.o., over 24 hr): above 88.7% | ED50 [95% CI] Liver [4]: 2.0 [1.8, 2.2] μg·kg^−1 | detection in cell lysates (COS‐hFAAH cells): detected | stability in cellular media over time (COS‐hFAAH cells): not stable | AEA ([5]; 0.003 mg·kg^−1 p.o.): 88.5 ± 7.5 % of control | OEA ([5]; 0.003 mg·kg^−1 p.o.): 97.1 ± 8.0 % of control | PEA ([5]; 0.003 mg·kg^−1 p.o.): 100.6 ± 16.4 % of control | AEA ([5]; 0.01 mg·kg^−1 p.o.): 220.2 ± 46.9 % of control | OEA ([5]; 0.01 mg·kg^−1 p.o.): 837.5 ± 115.5 % of control | PEA ([5]; 0.01 mg·kg^−1 p.o.): 984.3 ± 107.1 % of control | AEA ([5]; 0.03 mg·kg^−1 p.o.): 257.6 ± 16.9 % of control | OEA ([5]; 0.03 mg·kg^−1 p.o.): 886.1 ± 42.6 % of control | PEA ([5]; 0.03 mg·kg^−1 p.o.): 1073.1 ± 85.1 % of control | AEA ([5]; 0.1 mg·kg^−1 p.o.): 268.7 ± 10.8 % of control | OEA ([5]; 0.1 mg·kg^−1 p.o.): 933.4 ± 17.5 % of control | PEA ([5]; 0.1 mg·kg^−1 p.o.): 1080.9 ± 62.0 % of control | AEA ([5]; 0.3 mg·kg^−1 p.o.): 309.4 ± 16.6 % of control | OEA ([5]; 0.3 mg·kg^−1 p.o.): 961.4 ± 48.2 % of control | PEA ([5]; 0.3 mg·kg^−1 p.o.): 1,141.9 ± 56.3 % of control | off‐target activity at the sites studied [6]: active at a number of sites; also recorded: significant activity at several receptors, transporters and ion channels
